From ChEMBL document CHEMBL1129783, “Synthesis and modeling studies with monocyclic analogues of mycophenolic acid” (J Med Chem, 1996)

Assays:
L1210 [1] = test: Inhibitory activity of compound against L1210 leukemia cells in tissue culture; format: functional, cell-based; conditions: Mus musculus
Method in brief: (§1)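 L1210 leukemia cells in tissue culture were exposed for 48 h to compounds dissolved in DMSO, at up to 100 μM (highest concentration tested). Read-out was growth inhibition, reported as IC50 or as percent inhibition at 100 μM.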

A549 = test: Inhibitory activity of compound against human A549 lung carcinoma cell line.; format: functional, cell-based
A121 = test: Inhibitory activity of compound against human A121 ovarian cell line.; format: functional, cell-based
HT-29 [2] = test: Inhibitory activity of compound against HT-29 human colon adenocarcinoma cell line; […]; format: functional, cell-based
MCF7 = test: Inhibitory activity of compound against human MCF-7 breast adenocarcinoma cell line.; format: functional, cell-based
L1210 [3] = test: Inhibitory activity of compound against L1210 leukemia cells in tissue culture at 100 uM; format: functional; conditions: Mus musculus; method in brief: as §1
HT-29 [4] = test: Inhibitory activity of compound against HT-29 human colon adenocarcinoma cell line; format: functional, cell-based

SMILES | IC50 (L1210 [1]) | IC50 (HT-29 [2]) | also measured
COc1c(C)cc(C(C)=O)c(O)c1C/C=C(\C)CCC(=O)O | > 100 µM | – | –
COc1c(Cl)cc(C(C)=O)c(O)c1C/C=C(\C)CCC(=O)O | – | – | inhibition at 100 µM (L1210 [3]): 21%
COc1c(Cl)cc(C(N)=O)c(O)c1C/C=C(\C)CCC(=O)O | > 100 µM | – | –
COC(=O)c1cc(Cl)c(OC)c(C/C=C(\C)CCC(=O)O)c1O | 61 µM | – | –

Continued, in another order:

IC50 (L1210 [1]) | IC50 (HT-29 [2]) | SMILES | also measured
> 100 µM | – | COc1c(C)cc(C(N)=O)c(O)c1C/C=C(\C)CCC(=O)O | –
> 100 µM | Not Active | COc1ccc(C(C)=O)c(O)c1C/C=C(\C)CCC(=O)O | IC50 (A549): > 32.5 µM; IC50 (A121): > 32.5 µM; IC50 (MCF7): > 32.5 µM
> 100 µM | Not Active | COc1ccc(C(N)=O)c(O)c1C/C=C(\C)CCC(=O)O | –
> 100 µM | – | COC(=O)c1cc(C)c(OC)c(C/C=C(\C)CCC(=O)O)c1O | –
> 100 µM | Not Active | COC(=O)c1ccc(OC)c(C/C=C(\C)CCC(=O)O)c1O | –
< 0.2 µM | – | COc1c(C)c2c(c(O)c1C/C=C(\C)CCC(=O)O)C(=O)OC2 [MYCOPHENOLIC ACID] | IC50 (HT-29 [4]): 0.4 µM
